{"data": "Measurements pooled from the literature", "target": "Beta-secretase 1 (BACE1, Homo sapiens, UniProt P56817)", "action": "inhibitor", "note": "Compare with care: the assays were run in different laboratories."}
{"Compound": "CC[C@H](C)[C@H](NC(=O)[C@@H](C[C@H](O)[C@@H](N)COc1ccc(-c2ccc(F)cc2)c(OCCCOC)c1)C(C)C)C(=O)NCc1ccc(Cl)cc1", "assay": "enzyme activity", "setting": "pH 4.5", "IC50": "0.81 µM"}
{"Compound": "COc1ccc2c(c1)OC1Oc3cc(O)cc(O)c3C(=O)C21O (stereo not drawn)", "assay": "enzyme activity", "IC50": "139 µM"}
{"Compound": "Cc1cc2cc(c1)C(=O)N[C@H]([C@H](O)CN(Cc1cccc(C(C)C)c1)C(=O)OC(C)(C)C)CCC/C=C/CCCC2=O", "assay": "enzyme activity in cells", "IC50": "> 10 µM"}
{"Compound": "CC1(c2ccccc2)COCC(N)=N1 (stereo not drawn)", "assay": "enzyme activity, FRET", "setting": "pH 5", "IC50": "200 µM"}
{"Compound": "[H]/N=C1\\N[C@](C)(c2cccc(Nc3cnc(C4CC4)nc3)c2Cl)CC(=O)N1[C@H]1CCO[C@@H](C)C1", "assay": "enzyme activity, FRET", "IC50": "> 10 µM"}
{"Compound": "CC(C)=CCc1c(O)cc(O)c2c(=O)c(-c3ccc(O)cc3)coc12", "assay": "enzyme activity", "IC50": "27 µM"}
{"Compound": "CN(C)c1nc(N2CCCC2)nc2ccccc12", "assay": "enzyme activity, FRET", "setting": "pH 5", "IC50": "500 µM"}
{"Compound": "CC[C@H](C[C@H](O)[C@@H](N)COc1ccc(-c2ccc(F)cc2)c(OCCCOC)c1)C(=O)N[C@H](C(=O)NCc1ccc(Cl)cc1)[C@@H](C)CC", "assay": "enzyme activity", "setting": "pH 4.5", "IC50": "1.1 µM"}
{"Compound": "C=C(C)[C@@H]1CCC(C)=C[C@H]1c1c(O)cc2occ(-c3ccc(O)cc3)c(=O)c2c1O (relative stereo)", "assay": "enzyme activity", "IC50": "> 200 µM"}
